Reference: ChEMBL document CHEMBL1158180, “Synthesis and antimicrobial activity of some new heterocycles incorporating antipyrine moiety” (2008)

What was measured:
Conditions in all cases: read-out: IZ
Botrytis fabae [1] = assay: Antimicrobial activity Botrytis fabae at 25 ug/mL after 72 hrs by agar diffusion technique
Fusarium oxysporum [2] = assay: Antimicrobial activity Fusarium oxysporum at 25 ug/mL after 72 hrs by agar diffusion technique
Bacillus thuringiensis [3] = assay: Antimicrobial activity Bacillus thuringiensis at 0.15 mg/mL after 24 hrs by agar diffusion technique; format: functional
Summary of the method: (§1)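 Agar diffusion on nutrient agar. Test solutions were 0.15 mg/mL in DMSO, and DMSO alone was the blank. Plates were seeded with the bacterial culture and incubated 24 h at 30 °C. The read-out was the diameter of the inhibition zone in mm.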

Klebsiella pneumoniae [4] = assay: Antimicrobial activity Klebsiella pneumoniae at 0.15 mg/mL after 24 hrs by agar diffusion technique; format: functional
Summary of the method: as §1

Botrytis fabae [5] = assay: Antimicrobial activity Botrytis fabae at 0.15 mg/mL after 72 hrs by agar diffusion technique
Fusarium oxysporum [6] = assay: Antimicrobial activity Fusarium oxysporum at 0.15 mg/mL after 72 hrs by agar diffusion technique
Bacillus thuringiensis [7] = assay: Antimicrobial activity Bacillus thuringiensis at 25 ug/mL after 24 hrs by agar diffusion technique; format: functional
Klebsiella pneumoniae [8] = assay: Antimicrobial activity Klebsiella pneumoniae at 25 ug/mL after 24 hrs by agar diffusion technique; format: functional

Row | SMILES | zone of inhibition at 25 µg/mL (Botrytis fabae [1]) [mm] | zone of inhibition at 25 µg/mL (Fusarium oxysporum [2]) [mm] | zone of inhibition at 150 µg/mL (Bacillus thuringiensis [3]) [mm] | zone of inhibition at 150 µg/mL (Klebsiella pneumoniae [4]) [mm] | zone of inhibition at 150 µg/mL (Botrytis fabae [5]) [mm] | zone of inhibition at 150 µg/mL (Fusarium oxysporum [6]) [mm] | zone of inhibition at 25 µg/mL (Bacillus thuringiensis [7]) [mm] | zone of inhibition at 25 µg/mL (Klebsiella pneumoniae [8]) [mm]
1 | OC(Cn1cncn1)(Cn1cncn1)c1ccc(F)cc1F [FLUCONAZOLE] | 22 | 16 | – | – | – | – | – | –
2 | Cc1cc(C)n(-c2c(C)n(C)n(-c3ccccc3)c2=O)c(=O)c1C#N | – | – | 10 | 13 | 12 | 12 | – | –
3 | Cc1c(NC(=O)c2c(Nc3ccccc3)n[nH]c2N)c(=O)n(-c2ccccc2)n1C | – | – | 15 | 12 | 16 | 12 | – | –
4 | Cc1c(NC(=O)c2sc(=S)n(-c3ccccc3)c2N)c(=O)n(-c2ccccc2)n1C | – | – | 12 | 12 | 13 | 13 | – | –
5 | Cc1cc(C)c2c(N/N=C(\C#N)C(=O)Nc3c(C)n(C)n(-c4ccccc4)c3=O)n[nH]c2n1 | – | – | 16 | 19 | 16 | 16 | – | –
6 | O=C(N[C@H](CO)[C@H](O)c1ccc([N+](=O)[O-])cc1)C(Cl)Cl [CHLORAMPHENICOL] | 16 | 15 | – | – | – | – | 23 | 20
7 | Cc1cc(O)n2nc(Nc3ccccc3)c(C(=O)Nc3c(C)n(C)n(-c4ccccc4)c3=O)c2n1 | – | – | 20 | 24 | 27 | 25 | – | –
8 | Cc1c(NC(=O)c2c(Nc3ccccc3)n[nH]c2/N=C\N(C)C)c(=O)n(-c2ccccc2)n1C | – | – | 27 | 24 | 25 | 21 | – | –
9 | Cc1c(-n2cnc3[nH]nc(Nc4ccccc4)c3c2=O)c(=O)n(-c2ccccc2)n1C | – | – | 28 | 29 | 27 | 25 | – | –
10 | Cc1c(-n2nnc3[nH]nc(Nc4ccccc4)c3c2=O)c(=O)n(-c2ccccc2)n1C | – | – | 22 | 22 | 26 | 22 | – | –
11 | Cc1c(NC(=O)c2cc3ccccc3oc2=N)c(=O)n(-c2ccccc2)n1C | – | – | 24 | 22 | 18 | 18 | – | –
12 | Cc1c(NC(=O)CC#N)c(=O)n(-c2ccccc2)n1C | – | – | 12 | 13 | 10 | 12 | – | –
13 | Cc1cc(C)n2nc(Nc3ccccc3)c(C(=O)Nc3c(C)n(C)n(-c4ccccc4)c3=O)c2n1 | – | – | 21 | 28 | 24 | 25 | – | –
14 | Cc1cc(C)c2c(n1)[nH]n1c(=N)c(C(=O)Nc3c(C)n(C)n(-c4ccccc4)c3=O)nnc21 | – | – | 13 | 14 | 13 | 14 | – | –
15 | CC1(C)S[C@@H]2[C@H](NC(=O)[C@H](N)c3ccccc3)C(=O)N2[C@H]1C(=O)O [AMPICILLIN] | 17 | 15 | – | – | – | – | 18 | 19
